According to ChEMBL document CHEMBL1629488, “Synthesis and biological evaluation of 2-(3',4',5'-trimethoxybenzoyl)-3-aryl/arylaminobenzo[b]thiophene derivatives as a novel class of antiproliferative agents” (Eur J Med Chem, 2010):

Tests used:
[1] = test system: Jurkat; assay: Antiproliferative activity against human Jurkat cells after 72 hrs by MTT assay; format: functional, cell-based
[2] = test system: K562; assay: Antiproliferative activity against human K562 cells after 72 hrs by MTT assay; format: functional, cell-based; conditions: K562, 72 h
[3] = Inhibition of tubulin polymerization after 20 mins by turbidimetry
[4] = test system: A549; assay: Antiproliferative activity against human A549 cells after 72 hrs by MTT assay; format: functional, cell-based; conditions: A549, 72 h
How it was run: (§1)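 A549 and HeLa cells grown in DMEM with 10% FBS and penicillin/streptomycin. Plated at 8 × 10^3 cells/well and held 18 h at 37 °C in 5% CO2. Medium replaced with compound in complete medium at varied concentrations for 72 h at 37 °C, then MTT read.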

[5] = test system: HL-60; assay: Antiproliferative activity against human HL60 cells after 72 hrs by MTT assay; format: functional, cell-based; conditions: HL-60, 72 h
[6] = test system: HeLa; assay: Antiproliferative activity against human HeLa cells assessed as cell viability after 72 hrs by MTT assay; format: functional, cell-based; how it was run: as §1
[7] = Inhibition of tubulin polymerization after 20 mins by turbidimetry
How it was run: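 Tubulin (10 µM) in glutamate buffer was preincubated with varied compound concentrations at 30 °C, then cooled to 0 °C. GTP was added and the mixture warmed to 30 °C in cuvettes while turbidity was recorded.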

SMILES | IC50 [1] [nM] | IC50 [2] [nM] | IC50 [3] [µM] | IC50 [4] [µM] | IC50 [5] [µM] | IC50 [6] [µM] | inhibition [7] [%]
COc1cc(C(=O)c2sc3cc(C)ccc3c2Nc2ccc(C)cc2)cc(OC)c1OC | 2500 | 1400 | 15 | 1.9 | 1.9 | 0.98 | –
COc1ccc(-c2c(C(=O)c3cc(OC)c(OC)c(OC)c3)sc3ccccc23)cc1 | 1600 | 1700 | – | 4.4 | 1.6 | 4.2 | –
COc1ccc(Nc2c(C(=O)c3cc(OC)c(OC)c(OC)c3)sc3ccccc23)cc1 | 3500 | 2900 | – | 9.3 | 3.7 | 7.7 | –
COc1ccc(OC)c(-c2c(C(=O)c3cc(OC)c(OC)c(OC)c3)sc3ccccc23)c1 | > 10000 | > 10000 | – | > 10 | > 10 | – | –
COc1cc(C(=O)c2sc3ccccc3c2-c2ccc(SC)cc2)cc(OC)c1OC | 1900 | 1800 | – | 5.4 | 1.3 | 3.5 | –
COc1cc(C(=O)c2sc3ccccc3c2-c2ccccc2)cc(OC)c1OC | 1500 | 2100 | – | 5 | 1.7 | 1.9 | –
COc1cc(C(=O)c2sc3ccccc3c2Nc2ccccc2)cc(OC)c1OC | 1600 | 2300 | – | 3 | 5.2 | 2.7 | –
COc1cc(C(=O)c2sc3ccccc3c2Nc2ccc(Cl)cc2)cc(OC)c1OC | 1900 | 1100 | – | 3.1 | 5.4 | 3.7 | –
COc1cc(C(=O)c2sc3ccccc3c2-c2ccc(C)cc2)cc(OC)c1OC | 3300 | 3500 | – | 7.8 | 1.4 | 3.7 | –
COc1cc(C(=O)c2sc3ccccc3c2-c2ccc(Cl)cc2)cc(OC)c1OC | 3700 | 4200 | – | 7.5 | 3.3 | 5.2 | –
COc1ccc(-c2c(C(=O)c3cc(OC)c(OC)c(OC)c3)sc3ccccc23)cc1C | > 10000 | > 10000 | – | > 10 | > 10 | > 10 | –
COc1ccccc1-c1c(C(=O)c2cc(OC)c(OC)c(OC)c2)sc2ccccc12 | 2900 | 3400 | – | > 10 | 2.9 | 5 | –
CCOc1ccc(Nc2c(C(=O)c3cc(OC)c(OC)c(OC)c3)sc3cc(C)ccc23)cc1 | 5000 | 4300 | – | 5.8 | 4 | 4.3 | 50
CCOc1ccc(-c2c(C(=O)c3cc(OC)c(OC)c(OC)c3)sc3ccccc23)cc1 | 4100 | 3100 | – | 3.1 | 3.5 | 3 | –
COc1ccc(-c2c(C(=O)c3cc(OC)c(OC)c(OC)c3)sc3ccccc23)c(OC)c1 | 4000 | 4100 | – | 5.8 | 4.6 | 3.9 | –
COc1cc(C(=O)c2sc3ccccc3c2Nc2ccc(C)cc2)cc(OC)c1OC | 1700 | 1600 | – | 2.6 | 4.6 | 3.5 | –
COc1cc(C(=O)c2sc3ccccc3c2-c2ccc(F)cc2)cc(OC)c1OC | 2300 | 2100 | – | 3.2 | 3.2 | 3 | –
